Active and inactive are the calls of the source. No cut-off for these calls is given here.
What was measured:
[1] = molecular target: T1, 5-hydroxytryptamine receptor 1A (Rattus norvegicus, UniProt P19327); experiment: Displacement of [3H]-8-OH-DPAT from 5-HT1A receptor in Sprague-Dawley rat cerebral cortex after 15 mins; format: tissue-based
T1 sequence (P19327 whole entry): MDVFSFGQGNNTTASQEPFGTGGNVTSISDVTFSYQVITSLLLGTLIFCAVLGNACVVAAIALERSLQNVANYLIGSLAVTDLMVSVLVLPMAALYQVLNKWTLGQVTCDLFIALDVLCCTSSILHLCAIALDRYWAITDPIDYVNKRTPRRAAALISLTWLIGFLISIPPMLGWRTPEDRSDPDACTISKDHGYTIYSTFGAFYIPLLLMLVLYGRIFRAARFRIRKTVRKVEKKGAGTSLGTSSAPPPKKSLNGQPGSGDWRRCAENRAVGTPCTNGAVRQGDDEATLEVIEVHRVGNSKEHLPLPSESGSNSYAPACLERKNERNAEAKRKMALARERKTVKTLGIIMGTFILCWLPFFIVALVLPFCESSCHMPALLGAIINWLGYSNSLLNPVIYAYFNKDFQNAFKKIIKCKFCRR

[2] = molecular target: 5-hydroxytryptamine receptor 4 (Rattus norvegicus, UniProt Q62758); experiment: Displacement of [3H]GR113808 from 5-HT4 receptor in Sprague-Dawley rat striatum after 30 mins
[3] = molecular target: 5-hydroxytryptamine receptor 2A (Rattus norvegicus, UniProt P14842); experiment: Displacement of [3H]ketanserin from 5-HT2A receptor in Sprague-Dawley rat frontal cortex after 15 mins; format: tissue-based
[4] = molecular target: 5-hydroxytryptamine receptor 7 (Rattus norvegicus, UniProt P32305); experiment: Displacement of [3H]-5-CT from 5-HT7 receptor in Sprague-Dawley rat hypothalamus after 120 mins
[5] = molecular target: T2, 5-hydroxytryptamine receptor 3A (Rattus norvegicus, UniProt P35563); experiment: Displacement of [3H]LY 278584 from 5-HT3 receptor in Sprague-Dawley rat cerebral cortex after 30 mins; format: tissue-based
T2 sequence (P35563 whole entry): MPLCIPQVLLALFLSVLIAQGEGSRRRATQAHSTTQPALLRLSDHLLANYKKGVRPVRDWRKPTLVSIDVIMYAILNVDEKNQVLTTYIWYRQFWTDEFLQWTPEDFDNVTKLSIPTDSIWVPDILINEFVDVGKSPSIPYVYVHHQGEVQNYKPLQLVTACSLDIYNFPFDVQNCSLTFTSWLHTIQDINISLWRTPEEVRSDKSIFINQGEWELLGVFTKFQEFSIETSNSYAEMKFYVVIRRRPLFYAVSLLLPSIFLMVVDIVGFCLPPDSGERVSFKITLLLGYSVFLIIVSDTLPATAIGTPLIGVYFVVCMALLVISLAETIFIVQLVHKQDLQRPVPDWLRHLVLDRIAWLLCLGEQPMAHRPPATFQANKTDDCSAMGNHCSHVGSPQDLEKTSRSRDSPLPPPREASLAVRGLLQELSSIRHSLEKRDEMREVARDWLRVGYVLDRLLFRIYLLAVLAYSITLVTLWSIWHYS

Mus musculus [6] = experiment: Antinociceptive activity in CD-1 mouse assessed as reduction of formalin-induced paw licking activity at 3 mg/kg, ip administered 15 mins prior to formalin-challenge measured after 15 to 30 mins; format: functional, organism-based; set-up: dose 3 mg/kg
[7] = Half life in human liver microsomes at 1 to 5 uM by HPLC-MS analysis; format: ADME, Microsome
In short: (§1)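 Incubation mixtures pre-equilibrated at 37 °C with NADPH and MgCl2, then rat or human liver microsomes added to start the reaction. Aliquots were withdrawn and quenched at several time points, and percent parent remaining was measured by HPLC-MS and plotted against time. t1/2 was taken from the slope of peak area over time and used to calculate CLint.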

[8] = Intrinsic clearance in Sprague-Dawley rat liver microsomes at 1 to 5 uM by HPLC-MS analysis; format: ADME, Microsome; details: read-out: CLH; in short: as §1
[9] = Intrinsic clearance in human liver microsomes at 1 to 5 uM by HPLC-MS analysis; format: ADME, Microsome; details: read-out: CLH; in short: as §1
CYP2D6 = CYP2D6 (Homo sapiens, UniProt P10635); experiment: Inhibition of human recombinant microsomal CYP2D6 using {3-[2-(N,N-diethyl-N-methylamino)ethyl]-7-methoxy-4-methylcoumarin} as substrate assessed as remaining activity at 10 uM after 30 mins by spectrofluorimetric analysis relative to control; format: ADME; details: read-out: Activity
Albumin = Albumin (Homo sapiens, UniProt P02768); experiment: Binding affinity to human serum albumin at 5 uM after 12 mins by HPLC-MS analysis relative to control; format: ADME; details: isolated protein, 0.2 h
[10] = Half life in Sprague-Dawley rat liver microsomes at 1 to 5 uM by HPLC-MS analysis; format: ADME, Microsome; in short: as §1
Mus musculus [11] = organism: Mus musculus; experiment: Hypothermic activity in Swiss mouse assessed as change in rectal temperature after 60 mins; format: functional; details: 1 h, read-out: MED
[12] = molecular target: T3, 5-hydroxytryptamine receptor 1A (Homo sapiens, UniProt P08908); experiment: Agonist activity at human 5-HT1A receptor expressed in human HeLa cells assessed as inhibition of forskolin-stimulated cAMP formation after 10 mins by RIA; format: functional, cell-based
T3 sequence (P08908 whole entry): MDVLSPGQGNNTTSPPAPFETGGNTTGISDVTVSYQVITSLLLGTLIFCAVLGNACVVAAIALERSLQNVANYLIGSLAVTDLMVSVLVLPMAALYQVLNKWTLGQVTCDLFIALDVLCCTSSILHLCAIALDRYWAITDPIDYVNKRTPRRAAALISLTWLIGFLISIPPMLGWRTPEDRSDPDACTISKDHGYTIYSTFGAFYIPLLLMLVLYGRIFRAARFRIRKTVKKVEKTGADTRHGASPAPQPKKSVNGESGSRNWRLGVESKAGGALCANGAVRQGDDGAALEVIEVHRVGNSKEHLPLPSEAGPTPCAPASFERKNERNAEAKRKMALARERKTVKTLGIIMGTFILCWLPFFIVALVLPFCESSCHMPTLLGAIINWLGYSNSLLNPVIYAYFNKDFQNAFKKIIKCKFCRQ

Mus musculus [13] = experiment: Antinociceptive activity in CD-1 mouse assessed as reduction of formalin-induced paw licking activity at 100 mg/kg, ip administered 15 mins prior to formalin-challenge measured after 5 to 30 mins; format: functional, organism-based; set-up: dose 100 mg/kg
In short: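 Formalin injected intradermally in mice. Formalin-induced nociceptive behaviour is scored separately in the early and late phases of the test.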

[14] = molecular target: T3, 5-hydroxytryptamine receptor 1A; experiment: Partial agonist activity at human 5-HT1A receptor expressed in human HeLa cells assessed as inhibition of forskolin-stimulated cAMP formation after 10 mins by RIA; format: functional, cell-based

Chain of 5-hydroxytryptamine receptor 4 (Q62758 whole entry): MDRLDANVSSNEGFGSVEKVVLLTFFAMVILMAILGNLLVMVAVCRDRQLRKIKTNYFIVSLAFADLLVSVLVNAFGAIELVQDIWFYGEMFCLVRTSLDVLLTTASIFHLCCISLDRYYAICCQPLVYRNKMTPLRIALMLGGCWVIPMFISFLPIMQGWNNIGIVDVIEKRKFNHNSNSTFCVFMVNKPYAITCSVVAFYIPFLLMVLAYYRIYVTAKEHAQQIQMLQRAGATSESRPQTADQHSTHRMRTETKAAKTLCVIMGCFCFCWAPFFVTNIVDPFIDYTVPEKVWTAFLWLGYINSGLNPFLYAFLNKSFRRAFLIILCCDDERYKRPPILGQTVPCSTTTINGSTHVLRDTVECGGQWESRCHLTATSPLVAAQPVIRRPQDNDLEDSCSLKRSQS
Chain of CYP2D6 (P10635 whole entry): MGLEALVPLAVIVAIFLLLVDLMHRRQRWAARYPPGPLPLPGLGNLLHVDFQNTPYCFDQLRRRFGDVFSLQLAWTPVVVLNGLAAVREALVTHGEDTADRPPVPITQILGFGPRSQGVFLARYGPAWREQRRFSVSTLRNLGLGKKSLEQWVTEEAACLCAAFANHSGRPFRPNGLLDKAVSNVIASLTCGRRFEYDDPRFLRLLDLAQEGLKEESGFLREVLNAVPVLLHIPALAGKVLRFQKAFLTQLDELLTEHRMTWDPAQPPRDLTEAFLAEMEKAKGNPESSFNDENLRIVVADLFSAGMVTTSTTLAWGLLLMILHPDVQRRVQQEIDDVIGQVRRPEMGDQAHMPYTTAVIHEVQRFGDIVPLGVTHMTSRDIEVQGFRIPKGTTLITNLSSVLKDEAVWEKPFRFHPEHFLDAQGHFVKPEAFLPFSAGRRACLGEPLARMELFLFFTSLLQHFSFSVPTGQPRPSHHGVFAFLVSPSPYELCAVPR
Chain of 5-hydroxytryptamine receptor 2A (P14842 whole entry): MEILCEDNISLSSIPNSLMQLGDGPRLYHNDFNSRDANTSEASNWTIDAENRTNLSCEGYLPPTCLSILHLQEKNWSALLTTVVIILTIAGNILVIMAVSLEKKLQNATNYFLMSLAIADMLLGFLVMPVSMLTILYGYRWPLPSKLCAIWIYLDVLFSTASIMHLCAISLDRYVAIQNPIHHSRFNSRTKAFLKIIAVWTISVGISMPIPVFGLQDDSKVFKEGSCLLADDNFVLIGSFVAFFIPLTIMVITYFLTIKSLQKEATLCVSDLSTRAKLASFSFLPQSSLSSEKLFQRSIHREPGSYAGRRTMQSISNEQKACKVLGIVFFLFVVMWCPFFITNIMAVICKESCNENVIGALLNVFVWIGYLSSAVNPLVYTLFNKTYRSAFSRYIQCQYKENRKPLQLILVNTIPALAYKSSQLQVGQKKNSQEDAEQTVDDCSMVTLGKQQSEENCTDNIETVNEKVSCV
Chain of 5-hydroxytryptamine receptor 7 (P32305 whole entry): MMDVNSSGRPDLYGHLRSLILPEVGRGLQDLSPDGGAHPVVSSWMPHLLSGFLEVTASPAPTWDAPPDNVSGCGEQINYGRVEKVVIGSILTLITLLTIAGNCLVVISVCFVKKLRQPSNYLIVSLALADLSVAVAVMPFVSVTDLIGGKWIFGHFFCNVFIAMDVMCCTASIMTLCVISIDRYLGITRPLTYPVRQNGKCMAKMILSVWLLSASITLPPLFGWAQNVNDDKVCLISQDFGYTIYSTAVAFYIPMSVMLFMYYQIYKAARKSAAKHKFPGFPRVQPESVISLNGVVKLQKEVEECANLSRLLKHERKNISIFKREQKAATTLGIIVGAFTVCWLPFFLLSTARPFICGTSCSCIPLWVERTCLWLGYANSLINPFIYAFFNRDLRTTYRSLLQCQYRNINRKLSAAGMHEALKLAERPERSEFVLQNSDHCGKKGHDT
Chain of Albumin (P02768 whole entry): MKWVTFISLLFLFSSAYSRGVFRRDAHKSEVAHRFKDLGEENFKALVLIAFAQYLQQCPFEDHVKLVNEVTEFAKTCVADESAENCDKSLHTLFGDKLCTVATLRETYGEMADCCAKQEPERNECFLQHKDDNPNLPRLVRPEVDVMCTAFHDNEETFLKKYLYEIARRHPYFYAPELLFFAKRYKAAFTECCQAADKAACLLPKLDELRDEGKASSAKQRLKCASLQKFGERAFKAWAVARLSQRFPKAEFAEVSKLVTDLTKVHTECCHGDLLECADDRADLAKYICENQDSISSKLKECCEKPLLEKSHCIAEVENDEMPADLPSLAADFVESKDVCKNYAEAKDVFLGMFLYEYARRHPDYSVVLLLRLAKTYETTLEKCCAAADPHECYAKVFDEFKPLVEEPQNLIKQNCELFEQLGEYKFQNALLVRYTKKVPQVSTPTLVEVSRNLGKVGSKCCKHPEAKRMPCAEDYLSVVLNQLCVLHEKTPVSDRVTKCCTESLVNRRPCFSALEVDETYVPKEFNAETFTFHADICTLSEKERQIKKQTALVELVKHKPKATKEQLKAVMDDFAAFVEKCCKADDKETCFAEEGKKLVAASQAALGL

| Compound | Ki [1] [nM] | Ki [2] [nM] | Ki [3] [nM] | Ki [4] [nM] | Ki [5] [nM] | other results |
| --- | --- | --- | --- | --- | --- | --- |
| O=C1C2CCCN2C(=O)N1CCCCNCCOc1ccc(C(F)(F)F)cc1 (configuration not stated) | > 1000 | – | – | – | – | – |
| N#Cc1ccc(OCCNCCCCN2C(=O)C3CCCN3C2=O)cc1 (configuration not stated) | > 1000 | – | – | – | – | – |
| O=C1C2CCCN2C(=O)N1CCCCNCCOc1cccc2c1CCCC2 (configuration not stated) | 38 | > 1000 | 49 | > 1000 | > 1000 | – |
| N#Cc1cccc(OCCNCCCCN2C(=O)C3CCCN3C2=O)c1 (configuration not stated) | > 1000 | – | – | – | – | – |
| CCc1cccc(OCCNCCCCN2C(=O)C3CCCN3C2=O)c1 (configuration not stated) | 30 | > 1000 | > 1000 | > 1000 | > 1000 | – |
| Cl.O=C1C2CCCN2C(=O)N1CCCCNCCOc1ccccc1 (configuration not stated) | – | > 1000 | > 1000 | > 1000 | > 1000 | Activity (Mus musculus [6]): Active; half-life at up to 5 µM [7]: 2.52 h; CLint scaled at up to 5 µM [8]: 140 mL/min/kg; CLint scaled at up to 5 µM [9]: 4.1 mL/min/kg; activity at 0.5 h, 10 µM (CYP2D6): 24%; Activity (Albumin): 38%; half-life at up to 5 µM [10]: 0.167 h; minimal effective dose (Mus musculus [11]): 2.5 mg/kg |
| COc1ccccc1CNCCCCN1C(=O)C2CCCN2C1=O (configuration not stated) | > 1000 | – | – | – | – | – |
| O=C1C2CCCN2C(=O)N1CCCCNCCOc1ccccc1C(F)(F)F (configuration not stated) | 510 | – | – | – | – | – |
| COc1ccc(OCCNCCCCN2C(=O)C3CCCN3C2=O)cc1 (configuration not stated) | > 1000 | – | – | – | – | – |
| O=C1C2CCCN2C(=O)N1CCCCNCCOc1ccccc1-c1ccccc1 (configuration not stated) | 26 | > 1000 | > 1000 | 101 | > 1000 | – |
| COc1cc(COc2cc(N)c(Cl)cc2C(=O)CCC2CCN(CCNS(C)(=O)=O)CC2)cc(OC)c1 | – | 3.9 | – | – | – | – |
| O=C1C2CCCN2C(=O)N1CCCCNCCOc1ccc(-c2ccccc2)cc1 (configuration not stated) | > 1000 | – | – | – | – | – |
| O=C1C2CCCN2C(=O)N1CCCCNCCOc1cccc(C(F)(F)F)c1 (configuration not stated) | 38.9 | – | – | – | – | – |
| Cl.O=C1C2CCCN2C(=O)N1CCCCNCCOc1cccc2ccccc12 (configuration not stated) | – | > 1000 | 41 | – | > 1000 | Activity (Mus musculus [6]): Active; half-life at up to 5 µM [7]: 2.05 h; EC50 [12]: 45 nM; CLint scaled at up to 5 µM [8]: 171 mL/min/kg; CLint scaled at up to 5 µM [9]: 5.1 mL/min/kg; activity at 0.5 h, 10 µM (CYP2D6): 6%; Activity (Albumin): 60%; half-life at up to 5 µM [10]: 0.135 h; minimal effective dose (Mus musculus [11]): 10 mg/kg |
| CC(C)c1ccccc1OCCNCCCCN1C(=O)C2CCCN2C1=O (configuration not stated) | 38 | > 1000 | 260 | > 1000 | > 1000 | – |
| Cc1cccc(OCCNCCCCN2C(=O)C3CCCN3C2=O)c1C (configuration not stated) | 45 | > 1000 | 310 | > 1000 | > 1000 | – |

| Compound | Ki [1] [nM] | Ki [2] [nM] | Ki [3] [nM] | Ki [4] [nM] | Ki [5] [nM] | other results |
| --- | --- | --- | --- | --- | --- | --- |
| COc1ccc(OCCNCCCCN2C(=O)C3CCCN3C2=O)c2ccccc12 (configuration not stated) | 27 | > 1000 | > 1000 | 301 | > 1000 | – |
| NCCc1c[nH]c2ccc(C(N)=O)cc12 | – | – | – | 1.8 | – | – |
| CCc1ccc(OCCNCCCCN2C(=O)C3CCCN3C2=O)cc1 (configuration not stated) | 742 | – | – | – | – | – |
| O=C1C2CCCN2C(=O)N1CCCCNCCOc1cccc(Br)c1 (configuration not stated) | 52 | > 1000 | 514 | > 1000 | > 1000 | – |
| COc1cccc(OCCNCCCCN2C(=O)C3CCCN3C2=O)c1 (configuration not stated) | 34 | > 1000 | > 1000 | > 1000 | > 1000 | – |
| NCC1(CC(=O)O)CCCCC1 | – | – | – | – | – | Activity (Mus musculus [13]): Active |
| CCc1ccccc1OCCNCCCCN1C(=O)C2CCCN2C1=O.Cl (configuration not stated) | 16.8 | > 1000 | 366 | 185 | > 1000 | EC50 [14]: 1200 nM; half-life at up to 5 µM [7]: 2.28 h; CLint scaled at up to 5 µM [8]: 131 mL/min/kg; CLint scaled at up to 5 µM [9]: 4.6 mL/min/kg; activity at 0.5 h, 10 µM (CYP2D6): 13%; Activity (Albumin): 55%; half-life at up to 5 µM [10]: 0.178 h; minimal effective dose (Mus musculus [11]): 10 mg/kg |
| COc1cc(F)ccc1OCCNCCCCN1C(=O)C2CCCN2C1=O (configuration not stated) | 37.4 | > 1000 | > 1000 | > 1000 | > 1000 | – |
| COc1ccccc1OCCNCCCCN1C(=O)C2CCCN2C1=O.Cl (configuration not stated) | 4.8 | > 1000 | 267 | > 1000 | > 1000 | Activity (Mus musculus [6]): Active; half-life at up to 5 µM [7]: 3.95 h; EC50 [12]: 23 nM; CLint scaled at up to 5 µM [8]: 145 mL/min/kg; CLint scaled at up to 5 µM [9]: 2.6 mL/min/kg; activity at 0.5 h, 10 µM (CYP2D6): 48%; Activity (Albumin): 25%; half-life at up to 5 µM [10]: 0.162 h; minimal effective dose (Mus musculus [11]): 0.625 mg/kg |
| O=C1C2CCCN2C(=O)N1CCCCNCCOc1cccc2cccnc12 (configuration not stated) | 44 | > 1000 | > 1000 | 15 | > 1000 | – |
| N#Cc1ccccc1OCCNCCCCN1C(=O)C2CCCN2C1=O (configuration not stated) | > 1000 | – | – | – | – | – |
| O=C1C2CCCN2C(=O)N1CCCCNCCOc1ccc(Br)cc1 (configuration not stated) | > 1000 | – | – | – | – | – |
| O=C1C2CCCN2C(=O)N1CCCCNCCOc1ccc2ccccc2c1 (configuration not stated) | 41 | > 1000 | 422 | > 1000 | > 1000 | – |
| O=C1C2CCCN2C(=O)N1CCCCNCCOc1cccc(-c2ccccc2)c1 (configuration not stated) | 72 | – | – | – | – | – |
| O=C1C2CCCN2C(=O)N1CCCCNCCOc1ccccc1Br (configuration not stated) | 62 | – | – | – | – | – |

— ChEMBL document CHEMBL2429786, “New serotonin 5-HT1A receptor agonists endowed with antinociceptive activity in vivo” (J Med Chem, 2013)
